In ChEMBL document CHEMBL4033783, “Adventures in Scaffold Morphing: Discovery of Fused Ring Heterocyclic Checkpoint Kinase 1 (CHK1) Inhibitors” (J Med Chem, 2018):
Converted amounts (≈) assume the structure as drawn. Each block holds one molecule with its values, some of them ahead of it.

What was measured:
[1] = target: Voltage-gated inwardly rectifying potassium channel KCNH2 (Homo sapiens, UniProt Q12809)
[2] = target: T1, Serine/threonine-protein kinase Chk1 (Homo sapiens, UniProt O14757); experiment: Inhibition of CHK1 (unknown origin)
T1 sequence (O14757 whole entry): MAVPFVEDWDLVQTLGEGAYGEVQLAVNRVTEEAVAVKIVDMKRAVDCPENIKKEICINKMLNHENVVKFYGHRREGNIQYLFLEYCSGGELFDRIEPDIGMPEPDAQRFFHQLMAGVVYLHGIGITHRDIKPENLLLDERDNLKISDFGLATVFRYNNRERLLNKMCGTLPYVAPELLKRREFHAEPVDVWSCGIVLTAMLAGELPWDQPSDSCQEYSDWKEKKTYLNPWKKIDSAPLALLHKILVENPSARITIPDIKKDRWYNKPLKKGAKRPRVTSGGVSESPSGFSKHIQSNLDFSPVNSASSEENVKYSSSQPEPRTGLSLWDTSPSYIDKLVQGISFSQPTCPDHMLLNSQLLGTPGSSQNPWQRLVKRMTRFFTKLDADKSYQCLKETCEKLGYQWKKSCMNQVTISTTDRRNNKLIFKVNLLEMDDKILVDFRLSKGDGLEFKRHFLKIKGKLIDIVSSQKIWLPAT

[3] = system: Liver; experiment: Intrinsic clearance in human liver microsomes; format: ADME, microsome
[4] = Intrinsic clearance in Sprague-Dawley rat liver microsomes at […] after 2 mins in presence of NADPH by HPLC analysis; format: ADME, Microsome
[5] = Aqueous solubility of the compound in pH 7.4 phosphate buffer by LC-UV analysis; format: physicochemical
[6] = Half life in iv dosed rat plasma; format: ADME, organism-based
[7] = Clearance in iv dosed dog plasma; format: ADME, organism-based, Canis lupus familiaris
[8] = Clearance in iv dosed rat plasma; format: ADME, organism-based
[9] = target: T2, Serine/threonine-protein kinase Chk1 (Homo sapiens) (UniProt O14757)
T2 sequence (whole entry): T1 sequence (O14757 whole entry)

[10] = target: T2, Serine/threonine-protein kinase Chk1 (Homo sapiens); remark: listed apart in the source
[11] = system: SW-620; experiment: Antiproliferative activity against human SW620 cells; format: functional; conditions: for GI50: Homo sapiens, SW-620
In short: (§1)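 Proliferation-inhibition concentration-response in the tumour cell lines, run as part of a gemcitabine potentiation assay, with the compound tested as a single agent without gemcitabine. Single-agent GI50 and GI25 were derived from the response curves. Values are the mean of two duplicated runs.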

[12] = Volume of distribution at steady state in iv dosed dog plasma; format: ADME, organism-based, Canis lupus familiaris; conditions: read-out: Vdss
[13] = Clearance in iv dosed mouse plasma; format: ADME, organism-based
[14] = Volume of distribution at steady state in iv dosed mouse plasma; format: ADME, organism-based; conditions: read-out: Vdss
[15] = Half life in iv dosed dog plasma; format: ADME, organism-based, Canis lupus familiaris
[16] = target: T2, Serine/threonine-protein kinase Chk1 (Homo sapiens); remark: listed apart in the source
[17] = system: MDA-MB-231; experiment: Antiproliferative activity against human MDA-MB-231 cells; format: functional; conditions: for GI50: Homo sapiens, MDA-MB-231
In short: as §1

[18] = Volume of distribution at steady state in iv dosed rat plasma; format: ADME, organism-based; conditions: read-out: Vdss
[19] = Half life in iv dosed mouse plasma; format: ADME, organism-based
[20] = system: NCI-H460; experiment: Antiproliferative activity against human H460 cells harboring dominant negative p53 construct; format: functional; conditions: for GI50: Homo sapiens, NCI-H460
In short: as §1

[21] = system: HCT-116; experiment: Abrogation of topotecan-induced G2 phase arrest in human HCT116 cells xenografted in mouse hollow fiber model assessed as ratio of cell levels at G2 phase to G1 phase at 10 mg/kg, iv after 30 hrs relative to control; format: functional

Voltage-gated inwardly rectifying potassium channel KCNH2, sequence (Q12809 whole entry): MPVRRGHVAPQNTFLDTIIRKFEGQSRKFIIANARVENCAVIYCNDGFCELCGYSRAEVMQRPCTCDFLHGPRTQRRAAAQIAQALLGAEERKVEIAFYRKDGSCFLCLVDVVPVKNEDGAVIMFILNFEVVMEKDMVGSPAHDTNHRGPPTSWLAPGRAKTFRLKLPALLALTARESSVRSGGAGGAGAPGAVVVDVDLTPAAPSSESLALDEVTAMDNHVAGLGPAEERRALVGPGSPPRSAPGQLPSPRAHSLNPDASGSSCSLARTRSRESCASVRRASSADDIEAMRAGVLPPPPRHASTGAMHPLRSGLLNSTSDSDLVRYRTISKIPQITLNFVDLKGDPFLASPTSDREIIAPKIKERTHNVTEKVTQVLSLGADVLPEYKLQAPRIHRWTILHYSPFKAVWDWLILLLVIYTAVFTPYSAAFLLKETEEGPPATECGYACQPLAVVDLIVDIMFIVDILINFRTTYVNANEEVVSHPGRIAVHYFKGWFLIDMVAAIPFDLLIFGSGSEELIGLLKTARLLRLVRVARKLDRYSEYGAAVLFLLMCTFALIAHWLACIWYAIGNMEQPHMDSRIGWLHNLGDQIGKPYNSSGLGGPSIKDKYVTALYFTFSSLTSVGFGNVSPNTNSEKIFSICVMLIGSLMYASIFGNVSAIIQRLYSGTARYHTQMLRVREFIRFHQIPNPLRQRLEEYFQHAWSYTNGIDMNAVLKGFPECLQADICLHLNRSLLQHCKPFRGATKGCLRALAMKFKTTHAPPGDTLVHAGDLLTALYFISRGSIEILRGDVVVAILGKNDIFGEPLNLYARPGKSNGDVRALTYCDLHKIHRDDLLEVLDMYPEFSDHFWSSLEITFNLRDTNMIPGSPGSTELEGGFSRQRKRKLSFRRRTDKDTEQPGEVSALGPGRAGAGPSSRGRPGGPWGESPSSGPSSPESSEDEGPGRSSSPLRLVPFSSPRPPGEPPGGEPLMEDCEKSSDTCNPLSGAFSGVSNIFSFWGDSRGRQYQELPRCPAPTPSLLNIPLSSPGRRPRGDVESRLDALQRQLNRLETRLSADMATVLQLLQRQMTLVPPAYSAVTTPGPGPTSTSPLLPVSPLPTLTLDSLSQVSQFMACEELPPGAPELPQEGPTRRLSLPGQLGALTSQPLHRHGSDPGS

IC50 [2]: 2.6 µM
Structure (SMILES): NC(=O)c1cnc(N[C@H]2CCCNC2)c2sc(-c3ccccc3)cc12
IC50 [1]: > 31.6 µM

intrinsic clearance (CLint) [3]: 10 µL/min/mg | IC50 [2]: 0.025 µM | intrinsic clearance [4]: 37 µL/min/mg
Structure (SMILES): CN(c1ncc(C(N)=O)c2sc(-c3ccccc3)cc12)[C@H]1CCCNC1
IC50 [1]: 2.7 µM

IC50 [2]: 0.006 µM
Structure (SMILES): Cn1cc(-c2cc3c(N[C@H]4CCCNC4)ncc(C(N)=O)c3s2)cn1

IC50 [2]: 0.023 µM | solubility [5]: 380 µM (≈ 134 µg/mL)
Structure (SMILES): NC(=O)c1ccc(N[C@H]2CCCNC2)c2cc(-c3ccc(F)cc3)[nH]c12
IC50 [1]: 6.7 µM

IC50 [2]: 0.069 µM
Structure (SMILES): C[C@@H]1NCCC[C@@H]1Nc1ncc(C(N)=O)c2sc(-c3ccccc3)cc12
IC50 [1]: 5.9 µM

intrinsic clearance (CLint) [3]: < 5 µL/min/mg | IC50 [2]: 0.056 µM | intrinsic clearance [4]: 11 µL/min/mg
Structure (SMILES): NC(=O)c1cnc(SC2CCCNC2)c2cc(-c3ccccc3)sc12 (racemic)
IC50 [1]: 4.9 µM

IC50 [2]: 0.012 µM
Structure (SMILES): C[C@@H]1CC[C@H](Nc2ncc(C(N)=O)c3sc(-c4ccccc4)cc23)[C@H](C)N1 (racemic)
IC50 [1]: 8.4 µM

IC50 [2]: 0.01 µM
Structure (SMILES): NC(=O)c1cnc(N[C@H]2CNCC[C@@H]2O)c2cc(-c3ccccc3)sc12 (racemic)
IC50 [1]: > 31.6 µM

intrinsic clearance (CLint) [3]: 9.1 µL/min/mg | IC50 [2]: 0.015 µM | solubility [5]: > 1000 µM | intrinsic clearance [4]: 36 µL/min/mg
Structure (SMILES): NC(=O)c1cnc(N[C@H]2CCCNC2)c2cc(-c3cccs3)sc12
IC50 [1]: > 30 µM

Structure (SMILES): C[C@H]1NCCC[C@@H]1Nc1ncc(C(N)=O)c2sc(-c3ccccc3)cc12
half-life [6]: 5.1 h | clearance [7]: 10 mL/min/kg | IC50 [1]: > 31.6 µM | clearance [8]: 105 mL/min/kg | PF [9]: 124 | PF [10]: 11 | GI25 [11]: 0.36 µM | GI50 [11]: 0.725 µM | Vd [12]: 7.1 L/kg | intrinsic clearance (CLint) [3]: < 5 µL/min/mg | IC50 [2]: 0.006 µM | clearance [13]: 29 mL/min/kg | Vd [14]: 4.6 L/kg | intrinsic clearance [4]: < 10 µL/min/mg | half-life [15]: 9.4 h | PF [16]: 5 | GI25 [17]: 0.15 µM | GI50 [17]: 0.306 µM | Vd [18]: 24 L/kg | half-life [19]: 3.4 h

IC50 [2]: 0.083 µM
Structure (SMILES): NC(=O)c1cnc(N[C@H]2CCCN[C@@H]2CCO)c2cc(-c3ccccc3)sc12 (racemic)
IC50 [1]: > 31.6 µM

intrinsic clearance (CLint) [3]: 35 µL/min/mg | IC50 [2]: 0.083 µM | intrinsic clearance [4]: > 120 µL/min/mg
Structure (SMILES): NC(=O)c1cnc(O[C@H]2CCCNC2)c2cc(-c3ccccc3)sc12

IC50 [2]: 0.66 µM
Structure (SMILES): NC(=O)c1cnc(N(CCc2ccccc2)[C@H]2CCCNC2)c2cc(-c3ccccc3)sc12

intrinsic clearance (CLint) [3]: 21 µL/min/mg | IC50 [2]: 0.031 µM | solubility [5]: 280 µM (≈ 93.6 µg/mL) | intrinsic clearance [4]: 120 µL/min/mg
Structure (SMILES): NC(=O)c1ccc(N[C@H]2CCCNC2)c2cc(-c3ccccc3)[nH]c12
IC50 [1]: 11.6 µM

Structure (SMILES): NC(=O)c1cnc(N[C@H]2CCCNC2)c2cc(-c3cccc(F)c3)sc12
half-life [6]: 4.4 h | clearance [7]: 10 mL/min/kg | clearance [8]: 196 mL/min/kg | GI25 [20]: 1.45 µM | GI50 [20]: 2.9 µM | PF [9]: 38 | PF [10]: 11 | GI25 [11]: 0.42 µM | GI50 [11]: 0.841 µM | Vd [12]: 4.4 L/kg | IC50 [2]: 0.012 µM | solubility [5]: 334 µM (≈ 124 µg/mL) | clearance [13]: 28 mL/min/kg | Vd [14]: 4.6 L/kg | half-life [15]: 5.1 h | PF [16]: 4 | GI25 [17]: 0.32 µM | GI50 [17]: 0.641 µM | Vd [18]: 54.3 L/kg | half-life [19]: 8.5 h

Structure (SMILES): NC(=O)c1cnc(N[C@H]2CCCNC2)c2cc(-c3ccccc3)sc12
half-life [6]: 3.1 h | clearance [7]: 11 mL/min/kg | IC50 [1]: 19.7 µM | clearance [8]: 295 mL/min/kg | GI25 [20]: 0.9 µM | GI50 [20]: 1.8 µM | PF [9]: 28 | PF [10]: 12 | GI25 [11]: 0.49 µM | GI50 [11]: 0.97 µM | Vd [12]: 3.7 L/kg | intrinsic clearance (CLint) [3]: 9.2 µL/min/mg | IC50 [2]: 0.007 µM | solubility [5]: > 1000 µM | clearance [13]: 45 mL/min/kg | Vd [14]: 4 L/kg | Ratio [21]: 3.2 | intrinsic clearance [4]: 32 µL/min/mg | half-life [15]: 5.4 h | PF [16]: 5 | GI25 [17]: 0.27 µM | GI50 [17]: 0.536 µM | Vd [18]: 75 L/kg | half-life [19]: 1.5 h

intrinsic clearance (CLint) [3]: 29 µL/min/mg | IC50 [2]: 0.006 µM | solubility [5]: 980 µM (≈ 351 µg/mL) | intrinsic clearance [4]: 72 µL/min/mg
Structure (SMILES): NC(=O)c1cnc(N[C@H]2CCCNC2)c2cc(-c3ccsc3)sc12
IC50 [1]: 28 µM

IC50 [2]: 0.021 µM
Structure (SMILES): C[C@@H]1CC[C@H](Nc2ncc(C(N)=O)c3sc(-c4ccccc4)cc23)CN1 (racemic)

IC50 [2]: 0.02 µM
Structure (SMILES): NC(=O)c1cnc(N[C@H]2CCCNC2)c2cc(-c3cn[nH]c3)sc12

IC50 [2]: 0.024 µM
Structure (SMILES): NC(=O)c1cnc(N[C@H]2CCCNC2)c2cc(-n3ccnc3)sc12

IC50 [2]: 0.014 µM
Structure (SMILES): NC(=O)c1cnc(N[C@H]2CCCNC2)c2cc(-c3cnn(Cc4ccccc4)c3)sc12

IC50 [2]: 0.035 µM
Structure (SMILES): CCN(c1ncc(C(N)=O)c2sc(-c3ccccc3)cc12)[C@H]1CCCNC1
IC50 [1]: 2.4 µM

IC50 [2]: 0.079 µM
Structure (SMILES): NC(=O)c1cnc(N(CCO)[C@H]2CCCNC2)c2cc(-c3ccccc3)sc12
IC50 [1]: > 31.6 µM

Structure (SMILES): NC(=O)Nc1sc(-c2ccccc2)cc1C(=O)N[C@H]1CCCNC1
IC50 [1]: > 31.6 µM | GI25 [20]: 0.62 µM | GI50 [20]: 1.23 µM | PF [9]: 67 | PF [10]: 11 | GI25 [11]: 0.42 µM | GI50 [11]: 0.839 µM | solubility [5]: > 2000 µM | PF [16]: 9 | GI25 [17]: 0.3 µM | GI50 [17]: 0.596 µM

IC50 [2]: 0.015 µM | solubility [5]: 320 µM (≈ 118 µg/mL)
Structure (SMILES): NC(=O)c1ccc(N[C@H]2CCCNC2)c2cc(-c3ccc(Cl)cc3)[nH]c12
IC50 [1]: 4.1 µM

IC50 [2]: 0.009 µM
Structure (SMILES): NC(=O)c1ccc(N[C@H]2CCCNC2)c2cc(-c3cccc(F)c3)[nH]c12
IC50 [1]: 7.7 µM

IC50 [2]: 0.14 µM
Structure (SMILES): CN1CCC[C@H](Nc2ncc(C(N)=O)c3sc(-c4ccccc4)cc23)C1

Structure (SMILES): Nc1ccn([C@@H]2O[C@H](CO)[C@@H](O)C2(F)F)c(=O)n1 [GEMCITABINE]
GI50 [20]: 2.08 µM | GI50 [11]: 0.84 µM | GI50 [17]: 0.251 µM

IC50 [2]: 6.8 µM
Structure (SMILES): NC(=O)c1cnc(N[C@H]2CCCNC2)c2sc(-c3cccc(F)c3)cc12

IC50 [2]: 0.33 µM | solubility [5]: > 1000 µM
Structure (SMILES): NC(=O)c1cnc(N[C@H]2CCCNC2)c2cc(-c3ccccc3)oc12
